Laboratory results from publication PMC5071636 (Acta Pharmaceutica Sinica. B, 2016).

Legend:
cells = conditions: at high concentrations; cited from earlier work
[1] = tested on: eEF2 phosphorylation in HCT116 cells; assay: Western blot of phospho-eEF2 in HCT116 cells; type: cell-based, human; conditions: 6 h treatment
eEF2K in cells = conditions: cited from earlier work
[2] = tested on: eEF2 phosphorylation in H1299 cells; assay: Western blot of phospho-eEF2 in H1299 cells; type: cell-based, human; conditions: 6 h treatment
[3] = tested on: eEF2 phosphorylation in MDA-MB-453 cells; assay: Western blot of phospho-eEF2; type: cell-based, human
Procedure, shortened: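 MDA-MB-453 grown in L15 with 10% FBS, 1 mmol/L pyruvate, 0.5 mg/mL geneticin, no CO2. Seeded at 2×10^5 cells/well; 24 h later given test compound at several concentrations for 6 h. Lysed in 2× SDS loading buffer, 95 °C 10 min, on 10% gels to PVDF, milk-blocked. Probed overnight at 4 °C for phospho-eEF2 Thr56 and eEF2, β-actin loading control. Fluorescent secondary read-out. Three independent experiments in duplicate, mean ±SEM.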

eEF2K = conditions: cited from earlier work

Q: What does the source list for CCn1c(=O)c2cc(C(N)=O)c(N)nc2n(C2CC2)c1=O [A484954]?
A: cytotoxicity (cells): cytotoxic at high concentrations; effect on eEF2 phosphorylation (p-eEF2) [1]: capable of inhibiting eEF2 phosphorylation; potency on eEF2K in cells (eEF2K in cells): rather low potency; effect on eEF2 phosphorylation (p-eEF2) [2]: capable of inhibiting eEF2 phosphorylation; effect on eEF2 phosphorylation (p-eEF2) ([3]; MDA-MB-453 cells, 6 h treatment): capable of inhibiting eEF2 phosphorylation; total protein level of eEF2 ([3]; in the cell): not affected

Q: For CCCCCCCCCCCCCCCC[n+]1ccn(Cc2ccccc2)c1C.[I-] [NH125, 1-Benzyl-3-cetyl-2-methylimidazolium iodide], which “effect on eEF2 phosphorylation in vivo” value (eEF2K in cells) is on record?
A: promotes eEF2 phosphorylation

Q: What about the “effect on eEF2K activity in vitro” value (eEF2K) of the same molecule?
A: inhibits eEF2K activity

Q: For c1cnc2sccc2c1 [Thieno [2,3-b] pyridine], which “inhibitory effects on eEF2K in cells” value (eEF2K in cells) is on record?
A: weak inhibitory effects
